A selection: hits, their analogues and other compounds. The true share with any hit is near 1.2%.
Wee1 degr inh: blocks degradation of human Wee1 kinase. 1.2% of 220,000 active. reporter increase, % at 5 µM. HeLa Luc-Wee1K328M stability, luciferase luminescence; 100% = proteasome inhibitor MG132 effect. P30291;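 active = activation above the mean of all tested compounds plus 3 SD, set per screening run, cut at about 8.8% in these data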;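 note: cells exposed to compound for 20 h before luminescence read; 0% = DMSO alone and 100% = MG132 at 30 µM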
RBBP9 inhibitor: human RBBP9 hydrolase inhibition; recombinant RBBP9, FP-Rh probe fluorescence polarization; inhibition, % at 7.94 µM; 0.2% of 220,000 active;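 active = inhibition above the campaign mean of all tested compounds plus 3 SD, cut at about 14% in these data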;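 note: plate controls were DMSO wells with RBBP9 for no effect and wells lacking RBBP9 protein for full effect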
Target sequence (O75884 whole entry, looked up): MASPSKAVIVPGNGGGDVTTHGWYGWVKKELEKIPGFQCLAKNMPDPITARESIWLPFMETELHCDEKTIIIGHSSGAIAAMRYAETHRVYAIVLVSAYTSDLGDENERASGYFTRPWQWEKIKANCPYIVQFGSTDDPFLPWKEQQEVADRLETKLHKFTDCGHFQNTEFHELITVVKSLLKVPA
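Test system: recombinant human RBBP9. Quantity: 2.5 µM RBBP9 dispensing solution, before mixing. Detection: FP readout at 525/598 nm. Reagent: Serine-hydrolase probe FP-Rh, 375 nM pre-mixing. Measure: % inhibition. Control set: DMSO-treated enzyme wells and wells lacking RBBP9. Buffer or medium: Tris-NaCl-Pluronic buffer, pH 8.0. Times: preincubation 30 min plus labeling 45 min at 25 °C.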
DNA FID counter: fluorescent intercalator displacement, NS3 helicase counter-screen; DNA fluorescent intercalator displacement, fluorescence; inhibition, % at 7.9 µM; 0.17% of 290,000 active; AID 1845; in the data active = inhibition above about 37%;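 note: 0% = vehicle and 100% = reference compound; higher means more ethidium bromide displaced from hairpin DNA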
Rad51 HR inh: Rad51 (human) homologous recombination inhibition. Q06609. hRad51 DNA strand exchange, fluorescence dequenching. inhibition, % at 10 µM. 0.085% of 200,000 active. AID 1385;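 active = inhibition above 40% at the single screening dose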;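 note: 0% = DMSO control wells and 100% = blanks with heterologous ssDNA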
Target sequence (Q06609 whole entry, looked up): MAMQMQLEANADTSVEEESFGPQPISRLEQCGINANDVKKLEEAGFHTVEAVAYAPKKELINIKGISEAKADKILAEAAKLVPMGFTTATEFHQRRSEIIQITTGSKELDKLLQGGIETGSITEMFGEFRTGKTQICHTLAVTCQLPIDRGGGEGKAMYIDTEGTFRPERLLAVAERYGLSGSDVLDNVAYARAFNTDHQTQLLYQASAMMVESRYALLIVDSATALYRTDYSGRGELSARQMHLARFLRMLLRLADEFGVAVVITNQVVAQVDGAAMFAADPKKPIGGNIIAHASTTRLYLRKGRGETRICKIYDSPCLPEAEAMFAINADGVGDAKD
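Material: human Rad51–ssDNA filaments; Probe or stimulus: labelled 47-mer dsDNA for strand exchange; Doses: single 10 µM dose; Incubation: 37 °C 15-min filament assembly, 30-min compound preincubation, 15-min exchange; Technique: FRET fluorescence dequenching, excitation 485 nm, emission 520 nm; Measure: Fluorescence-based percent inhibition, control- and blank-normalised; Benchmarks: plate control and blank wells.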
RBBP9 confirm: confirmation of human RBBP9 inhibitors; shares compounds with RBBP9 inhibitor; recombinant RBBP9, FP-Rh probe fluorescence polarization; inhibition, % at 7.94 µM; 36% of 410 active; AID 1537;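 active = inhibition above the hit cutoff derived for the primary screen, cut at about 15% in these data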;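 note: 0% = RBBP9 with DMSO and 100% = wells lacking RBBP9 protein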
Starred values were filed as active, the others as inactive; / = no result given.

SMILES	Wee1 degr inh	RBBP9 inhibitor	DNA FID counter	Rad51 HR inh	RBBP9 confirm
COc1ccc(C(=O)N(CC(=O)NC(C)(C)C)c2ccc3c(c2)OCCO3)cc1OC	-2	15*	-18	-5	6
Nc1cc([N+](=O)[O-])cc2oc(-c3ccccc3)cc12	/	/	17	/	/
CN(C)CCC(c1ccc(Cl)cc1)c1ccccn1 (configuration not stated)	-1	-8	3	-1	/
O=C(N/N=C/c1cccc2nccnc12)c1ccccc1O	2	-8	0	18	/
O=C1c2ccccc2C(=O)N1CCN1CCc2ccccc21	-2	17*	-1	0	9
Cc1ccc(N(CC(=O)N/N=C/c2cc(C)n(-c3ccccc3)c2C)S(C)(=O)=O)c(C)c1	-2	17*	-24	1	3
C/C=C/CSc1nc2c(c(=O)[nH]c(=O)n2C)n1C(C)C	2	15*	-5	6	4
CCc1ccccc1N1C(=O)C(Cl)=C(N2CCOCC2)C1=O	/	/	-6	/	/
Cc1cc([N+](=O)[O-])nn1CCCC(=O)Nc1ccc(Cl)cc1Cl	-1	-4	0	6	/
CCOc1ccc(C2/C(=C(\O)c3ccc4c(c3)OCCO4)C(=O)C(=O)N2CCN2CCOCC2)cc1OCC (configuration not stated)	/	/	-62	/	/
NNc1nnc2c3cc(F)ccc3n(Cc3ccccc3)c2n1	-2	20*	-7	/	5
NS(=O)(=O)c1cc2c(cc1Cl)NC(CSCc1ccccc1)=NS2(=O)=O	-3	-3	5	1	/
OCC1(Cc2ccccc2)CCCN(Cc2ccn[nH]2)C1 (configuration not stated)	-3	6	1	0	/
COc1cccc(C(=O)c2ncc(C(F)(F)F)cc2Cl)c1	4	-5	0	-3	/
COc1ccccc1OCCn1c(=O)sc2ccccc21	2	-14	-16	-7	/
Cc1cccc(NS(=O)(=O)c2cc(NC(=O)CC(=O)c3ccc([N+](=O)[O-])cc3)ccc2C)c1	1	30*	2	22	16*
CSc1nnc2n(CCc3ccccc3)c(=O)c3c4c(sc3n12)CCCC4	-4	-4	-1	/	/
CCOC(=O)c1cnc2c(C(=O)OC)cccc2c1NCc1cccnc1	2	-7	-2	16	/
NNC(=O)COc1ccccc1[N+](=O)[O-]	3	-2	2	-9	/
O=C(CSc1nnc(-c2cccc(S(=O)(=O)N3CCCC3)c2)n1-c1ccccc1)Nc1ccc(C(=O)O)cc1	0	4	-25	/	/
COc1ccc(C2=CC(=O)C=CC2=O)cc1	0	51*	0	-5	85*
O=C(O)/C=C/C(=O)NC1CCC(CC2CCC(NC(=O)/C=C/C(=O)O)CC2)CC1 (configuration not stated)	-1	21*	13	0	9
CN(C)c1ccc(NC(=O)Nc2csc3ccccc23)cc1	0	19*	6	-3	58*
Nc1[nH]n(-c2ccccc2)c(=O)c1N=Nc1ccc2ncsc2c1	1	19*	-5	3	34*
Cc1cc(=O)[nH]c2c(N=Nc3ccc(O)cc3)c(N)nn12	-2	23*	-1	9	34*
SMILES	Wee1 degr inh	RBBP9 inhibitor	DNA FID counter	Rad51 HR inh	RBBP9 confirm
Oc1ccc(/C=N/Nc2ccnc3cc(Cl)ccc23)cc1O	2	25*	19	13	97*
COc1cc(NC(=O)c2ccc(Cl)cc2)c(Cl)cc1NC(=O)c1cccnc1	/	/	-9	/	/
CCOC(=O)/C=C(C)\C=C\c1c[nH]c2ccccc12	-3	-16	-17	2	/
O=C(Nc1ccccc1)Nc1sccc1-c1nc2ccccc2s1	1	-1	-2	-22	/
CCOC(=O)CSc1ccc(C(=O)Nc2ccc(Cl)cc2)cn1	1	-7	-8	3	/
COc1ccc(NC(=O)C2CSC3c4ccccc4C(=O)N23)cc1 (configuration not stated)	-2	14*	-14	4	3
O=C(CN1C(=O)COc2ccc(S(=O)(=O)N3CCOCC3)cc21)NCc1ccco1	-2	-8	-1	/	/
O=C(NN=C1CCCC1)c1ccccc1OCCOc1ccccc1	5	23*	-8	/	3
Cc1c(C)c2c(OCC(=O)N3CCC[C@H]3C(=O)O)cc3c(c2oc1=O)CCC(C)(C)O3	/	/	-34	/	/
CNS(=O)(=O)c1ccc2ccccc2c1	-1	19*	-3	-19	0
Nc1nnc(CC(=O)N/N=C/c2ccccc2OCc2ccc(F)cc2)s1	-3	1	-20	/	/
O=C(CN(CC1CCCO1)C(=O)CCC(=O)Nc1ccccn1)NCC1CCCO1 (configuration not stated)	1	-3	-6	-13	/
CCOC(=O)C1(Cc2ccccc2C(F)(F)F)CCN(CC(O)CO)CC1 (configuration not stated)	2	0	8	/	/
C/C(=C\C(=O)c1cccnc1)Nc1ccc(O)cc1	4	43*	-158	3	10
COC(=O)CC(=O)CSc1nc2c(cc1C#N)CCC2	-1	24*	-12	4	10
CC(=O)N1CCc2cc(S(=O)(=O)NCCC(=O)N3CCN(Cc4ccccc4)CC3)ccc21	-1	-6	-16	6	/
CCn1c(=O)c(C(=O)NCc2ccccc2)c(O)c2ccccc21	/	/	-8	/	/
CNCc1ccccc1Sc1cc(O)ccc1O	0	18*	-7	-4	84*
C/C(=N\OC(=O)c1ccc(F)cc1)c1nccs1	3	11	-3	-6	/
O=[N+]([O-])c1ccc(Nc2c3ccccc3nc3ccccc23)cc1	4	16*	23	-1	12
Oc1ccc(Nc2nc(-c3ccc(O)cc3)cs2)cc1	0	18*	7	-2	14*
CC(=O)Nc1ccc(C2(c3ccc(NC(C)=O)cc3)C(=O)Nc3ccccc32)cc1	5	-4	-25	25	/
O=C(CSc1ccc2ccccc2n1)c1ccccc1	3	18*	-13	/	4
CC(C)CNS(=O)(=O)c1ccc(CCC(=O)Nc2ccc3c(c2)OCCO3)cc1	2	4	-20	-3	/
CCOc1ccc(S(=O)(=O)Nc2ccc(S(=O)(=O)N3CCCCC3)cc2)cc1	2	15*	-18	-5	0
SMILES	Wee1 degr inh	RBBP9 inhibitor	DNA FID counter	Rad51 HR inh	RBBP9 confirm
COC(=O)/C(=C/Nc1ccc(O)cc1)[N+](=O)[O-]	9	38*	-70	1	9
Oc1ccc(/C=N/NC2=NCCCCC2)cc1	2	16*	-2	6	12
CCC(=O)N/C(=N/c1nc(C)cc(C)n1)Nc1ccc(OC)cc1	3	19*	-10	4	6
COC(=O)c1cn[nH]c1NC(=S)Nc1ccc(Cl)c(Cl)c1	1	-8	0	5	/
CC(=O)Nc1c(F)cc(Br)cc1F	5	16*	-3	19	9
CC(C)C[C@H](N)c1nnc(SCc2ccc(Cl)cc2)o1	6	16*	11	/	10
CCCCSc1cnn(-c2ccccc2)c(=O)c1SCCCC	4	16*	-16	1	-3
